Source: ChEMBL document CHEMBL1156261, “Evaluation of substituted N,N'-diarylsulfonamides as activators of the tumor cell specific M2 isoform of pyruvate kinase” (J Med Chem, 2010)
Activity calls are given as the source filed them. The rule behind the calls is not given here.

Experiments:
[1] = biological target: Pyruvate kinase PKLR (Homo sapiens) (UniProt P30613); test: Activation of PKL assessed as ATP product formation by luminescent pyruvate kinase-luciferase coupled assay relative to control; parameters: concentration or dose not given beside the values
Chain of Pyruvate kinase PKLR (Homo sapiens) (P30613 whole entry, looked up): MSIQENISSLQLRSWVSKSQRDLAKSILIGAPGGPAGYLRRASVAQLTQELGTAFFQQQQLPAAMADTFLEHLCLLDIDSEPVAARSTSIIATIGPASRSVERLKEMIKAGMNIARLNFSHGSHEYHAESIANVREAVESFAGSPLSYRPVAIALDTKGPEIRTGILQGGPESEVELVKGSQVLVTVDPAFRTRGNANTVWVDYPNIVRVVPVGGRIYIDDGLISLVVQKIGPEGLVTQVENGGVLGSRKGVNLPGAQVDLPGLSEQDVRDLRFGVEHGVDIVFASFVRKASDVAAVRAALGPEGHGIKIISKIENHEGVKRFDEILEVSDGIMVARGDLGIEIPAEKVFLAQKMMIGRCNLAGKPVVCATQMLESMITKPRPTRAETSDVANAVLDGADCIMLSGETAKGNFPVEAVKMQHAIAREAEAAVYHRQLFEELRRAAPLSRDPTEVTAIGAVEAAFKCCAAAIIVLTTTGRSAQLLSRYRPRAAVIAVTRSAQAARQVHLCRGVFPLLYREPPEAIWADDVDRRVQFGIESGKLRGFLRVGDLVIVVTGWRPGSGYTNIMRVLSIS
Outline: (§1)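 Luciferase-coupled ATP production assay run as for PKM2: imidazole pH 7.2 buffer with KCl, MgCl2, Tween 20 and BSA, 0.1 mM ADP, 0.5 mM PEP, 1 h at r.t., Kinase-Glo luminescence. Enzyme final concentrations were PKM1 1 nM, PKL 0.1 nM, PKR 0.1 nM. % activation normalized to DMSO (neutral) and no-enzyme controls.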

Pyruvate kinase PKM [2] = biological target: T1, Pyruvate kinase PKM (Homo sapiens, UniProt P14618); test: Activation of PKM2 assessed as ATP product formation at 57 uM by luminescent pyruvate kinase-luciferase coupled assay relative to fructose-1,6-bis-phosphate
T1 sequence (P14618 2-531 limits assumed): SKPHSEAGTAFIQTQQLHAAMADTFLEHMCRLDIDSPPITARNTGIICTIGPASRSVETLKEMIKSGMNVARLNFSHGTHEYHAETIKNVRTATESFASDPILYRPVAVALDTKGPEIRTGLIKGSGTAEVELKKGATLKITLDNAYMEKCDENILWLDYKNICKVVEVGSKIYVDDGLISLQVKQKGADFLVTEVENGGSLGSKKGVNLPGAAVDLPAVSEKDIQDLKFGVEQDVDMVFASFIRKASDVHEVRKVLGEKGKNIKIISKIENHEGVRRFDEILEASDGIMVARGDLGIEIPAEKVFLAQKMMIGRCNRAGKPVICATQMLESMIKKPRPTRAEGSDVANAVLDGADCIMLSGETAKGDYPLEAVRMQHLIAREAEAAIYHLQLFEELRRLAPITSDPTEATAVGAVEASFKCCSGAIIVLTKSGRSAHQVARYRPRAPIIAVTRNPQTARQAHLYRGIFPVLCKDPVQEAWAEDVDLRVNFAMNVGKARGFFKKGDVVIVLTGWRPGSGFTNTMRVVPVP
Outline: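 Recombinant human PKM2 (0.1 nM final) in 50 mM imidazole pH 7.2, 50 mM KCl, 7 mM MgCl2, 0.01% Tween 20, 0.05% BSA; 0.1 mM ADP, 0.5 mM PEP; 1 h at r.t., then Kinase-Glo luciferase read of ATP formed. Activation % = (c−n)/(n−i)×100 against DMSO and no-enzyme controls; 100% ≈ 2-fold over basal signal. Max response taken at 57 μM; three separate experiments.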

Pyruvate kinase PKM [3] = biological target: T1, Pyruvate kinase PKM; test: Activation of PKM1 assessed as pyruvate formation by fluorescent pyruvate kinase-lactate dehydrogenase coupled assay
[4] = biological target: Pyruvate kinase PKLR (Homo sapiens) (UniProt P30613); test: Activation of PKL assessed as pyruvate formation by fluorescent pyruvate kinase-lactate dehydrogenase coupled assay relative to control; parameters: concentration or dose not given beside the values
[5] = biological target: Pyruvate kinase PKLR (Homo sapiens) (UniProt P30613); test: Activation of PKR assessed as pyruvate formation by fluorescent pyruvate kinase-lactate dehydrogenase coupled assay relative to control; parameters: concentration or dose not given beside the values
Pyruvate kinase PKM [6] = biological target: T1, Pyruvate kinase PKM; test: Activation of PKM1 assessed as ATP product formation by luminescent pyruvate kinase-luciferase coupled assay; outline: as §1
[7] = biological target: Pyruvate kinase PKLR (Homo sapiens) (UniProt P30613); test: Activation of PKR assessed as ATP product formation by luminescent pyruvate kinase-luciferase coupled assay relative to control; parameters: concentration or dose not given beside the values; outline: as §1

SMILES | Activity [1] [%] | Activity (Pyruvate kinase PKM [2]) [%] | Activity (Pyruvate kinase PKM [3]) | Activity [4] [%] | Activity [5] [%] | Activity (Pyruvate kinase PKM [6]) | Activity [7] [%]
O=S(=O)(c1ccc2c(c1)OCCO2)N1CCN(S(=O)(=O)c2ccc(F)cc2F)CC1 | < 30 | 113 | inactive | < 30 | < 30 | inactive | < 30
O=S(=O)(c1ccc2c(c1)OCCO2)N1CCN(S(=O)(=O)c2c(F)ccc(O)c2F)CC1 | < 30 | 95.3 | inactive | < 30 | < 30 | inactive | < 30
O=S(=O)(c1ccc2c(c1)OCCO2)N1CCN(S(=O)(=O)c2ccccc2F)CC1 | < 30 | 114 | inactive | < 30 | < 30 | inactive | < 30
O=S(=O)(c1ccc2c(c1)OCCO2)N1CCN(S(=O)(=O)c2ccc3c(c2)OCCO3)CC1 | < 30 | 89.7 | inactive | < 30 | < 30 | inactive | < 30
O=S(=O)(NCCCCNS(=O)(=O)c1c(F)cccc1F)c1ccc2c(c1)OCCO2 | < 30 | 113 | inactive | < 30 | < 30 | inactive | < 30
O=S(=O)(c1cccc(C(F)(F)F)c1)N1CCN(S(=O)(=O)c2ccc3c(c2)OCCO3)CC1 | < 30 | 39.3 | inactive | < 30 | < 30 | inactive | < 30
N#Cc1ccc(S(=O)(=O)N2CCN(S(=O)(=O)c3ccc4c(c3)OCCO4)CC2)cc1 | < 30 | 44.1 | inactive | < 30 | < 30 | inactive | < 30
O=S(=O)(c1c(F)cccc1F)C1CCN(S(=O)(=O)c2ccc3c(c2)OCCO3)CC1 | < 30 | 104 | inactive | < 30 | < 30 | inactive | < 30
O=S(=O)(c1ccc2c(c1)OCO2)N1CCN(S(=O)(=O)c2c(F)cccc2F)CC1 | < 30 | 61 | inactive | < 30 | < 30 | inactive | < 30
O=S(=O)(c1ccc2ccccc2c1)N1CCN(S(=O)(=O)c2c(F)cccc2F)CC1 | < 30 | 138 | inactive | < 30 | < 30 | inactive | < 30
COc1ccc(S(=O)(=O)N2CCN(S(=O)(=O)c3ccc(OC)cc3)CC2)cc1 | < 30 | 87.6 | inactive | < 30 | < 30 | inactive | < 30
O=C1CN(S(=O)(=O)c2c(F)cccc2F)CCN1S(=O)(=O)c1ccc2c(c1)OCCO2 | < 30 | 105 | inactive | < 30 | < 30 | inactive | < 30
O=S(=O)(c1ccccc1)N1CCN(S(=O)(=O)c2ccc3c(c2)OCCO3)CC1 | < 30 | 108 | inactive | < 30 | < 30 | inactive | < 30
O=S(=O)(c1cccc(F)c1)N1CCN(S(=O)(=O)c2ccc3c(c2)OCCO3)CC1 | < 30 | 107 | inactive | < 30 | < 30 | inactive | < 30
O=S(=O)(NCCCCCCNS(=O)(=O)c1c(F)cccc1F)c1ccc2c(c1)OCCO2 | < 30 | 110 | inactive | < 30 | < 30 | inactive | < 30
COc1cc(F)c(S(=O)(=O)N2CCN(S(=O)(=O)c3ccc4c(c3)OCCO4)CC2)c(F)c1 | < 30 | 91.8 | inactive | < 30 | < 30 | inactive | < 30
